# Measurements published in ChEMBL document CHEMBL5223148, “Design, synthesis, and bioactivity evaluation of novel 1-(4-(benzylsulfonyl)-2-nitrophenyl) derivatives as potential anti-inflammatory agents against LPS-induced acute lung injury” (Bioorg Med Chem Lett, 2023).
# Calls of active or inactive are those of the source. The rule behind the calls is not given here.
# Assays:
# J774.A1 [1] = test: Antiinflammatory activity in mouse J774.A1 cells assessed as decrease in LPS-induced IL-6 secretion at 20 uM preincubated for 30 mins followed by LPS stimulation and measured after 24 hrs by ELISA; assay type: functional; parameters: scale not given: the % may be the effect or the level left; conditions: time 24.5 hrs
# Procedure, shortened: (§1)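 J774A.1 macrophages pretreated 30 min with 20 μM compound, DMSO as negative control. Cells then stimulated with LPS at 0.5 μg/mL for 24 h. IL-6 and TNF-α in the culture medium measured by ELISA.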
# J774.A1 [2] = test: Antiinflammatory activity in mouse J774.A1 cells assessed as decrease in LPS-induced TNF-alpha secretion at 20 uM preincubated for 30 mins followed by LPS stimulation and measured after 24 hrs by ELISA; assay type: functional; conditions: time 24.5 hrs; procedure, shortened: as §1
# J774.A1 [3] = test: Antiinflammatory activity in mouse J774.A1 cells assessed as decrease in LPS-induced IL-6 secretion preincubated for 30 mins followed by LPS stimulation and measured after 24 hrs by ELISA; assay type: functional, cell-based; conditions: for Activity: time 24.5 hrs
# Procedure, shortened: (§2)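 J774A.1 cells pretreated 30 min across a concentration range, then challenged with LPS at 0.5 μg/mL for 24 h. Secreted IL-6 or TNF-α measured in the medium by ELISA, and IC50 taken from dose–response. Mean ± SEM of 3 independent experiments.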
# J774.A1 [4] = test: Antiinflammatory activity in mouse J774.A1 cells assessed as decrease in LPS-induced TNF-alpha secretion preincubated for 30 mins followed by LPS stimulation and measured after 24 hrs by ELISA; assay type: functional, cell-based; conditions: for Activity: time 24.5 hrs; procedure, shortened: as §2
# Mus musculus [5] = test: Antiinflammatory activity in C57BL/6J mouse model of LPS-induced acute lung injury assessed as reduction in neutrophil count in BALF at 20 mg/kg, po administered 30 mins prior to LPS treatment and measured after 6 hrs by Wright and Giemsa staining based analysis; assay type: functional, organism-based; conditions: time 6.5 hrs
# Procedure, shortened: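 Oral dosing 30 min before intratracheal LPS at 5 mg/kg, with a saline sham group. BALF collected at 6 h and neutrophils counted by Wright-Giemsa staining, given relative to control. Mean ± SEM, n = 8.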
# Mus musculus [6] = test: Antiinflammatory activity in C57BL/6J mouse model of LPS-induced acute lung injury assessed as reduction in […] infiltration at 20 mg/kg, po administered 30 mins prior to LPS treatment and measured after 6 hrs by F4/80 antibody staining based assay; assay type: functional, organism-based; conditions: time 6.5 hrs
# Procedure, shortened: (§3)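 Oral pretreatment 30 min before intratracheal LPS at 5 mg/kg, with a saline sham group. Lungs taken at 6 h. Sections immunostained for F4/80 (macrophage marker) or for p-p65, counterstained with hematoxylin. Percentage of positive cells assessed.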
# Mus musculus [7] = test: Antiinflammatory activity in C57BL/6J mouse model of LPS-induced acute lung injury assessed as reduction in p-p65 level at 20 mg/kg, po administered 30 mins prior to LPS treatment and measured after 6 hrs by immunohistochemical analysis; assay type: functional, organism-based; conditions: time 6.5 hrs; procedure, shortened: as §3
# Mus musculus [8] = test: Antiinflammatory activity in C57BL/6J mouse model of LPS-induced acute lung injury assessed as reduction in TNF-alpha production in BALF at 20 mg/kg, po administered 30 mins prior to LPS treatment and measured after 6 hrs; assay type: functional, organism-based; conditions: time 6.5 hrs
# Procedure, shortened: (§4)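 Mice dosed orally 30 min before intratracheal LPS at 5 mg/kg; sham mice received a similar volume of saline. Animals sacrificed 6 h after LPS, and blood and BALF collected. TNF-α and IL-6 measured in serum and in BALF. Mean ± SEM, n = 8, compared with the LPS-only group.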
# Mus musculus [9] = test: Antiinflammatory activity in C57BL/6J mouse model of LPS-induced acute lung injury assessed as reduction in IL-6 production in BALF at 20 mg/kg, po administered 30 mins prior to LPS treatment and measured after 6 hrs; assay type: functional, organism-based; conditions: time 6.5 hrs; procedure, shortened: as §4
# Mus musculus [10] = test: Antiinflammatory activity in C57BL/6J mouse model of LPS-induced acute lung injury assessed as reduction in TNF-alpha production in serum at 20 mg/kg, po administered 30 mins prior to LPS treatment and measured after 6 hrs; assay type: functional, organism-based; conditions: time 6.5 hrs; procedure, shortened: as §4
# Mus musculus [11] = test: Antiinflammatory activity in C57BL/6J mouse model of LPS-induced acute lung injury assessed as reduction in IL-6 production in serum at 20 mg/kg, po administered 30 mins prior to LPS treatment and measured after 6 hrs; assay type: functional, organism-based; conditions: time 6.5 hrs; procedure, shortened: as §4
# Mus musculus [12] = test: Antiinflammatory activity in C57BL/6J mouse model of LPS-induced acute lung injury assessed as reduction in alveolar septa thickness at 20 mg/kg, po administered 30 mins prior to LPS treatment and measured after 6 hrs by H and E staining based assay; assay type: functional, organism-based; conditions: time 6.5 hrs
# Procedure, shortened: (§5)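 Oral pretreatment 30 min before intratracheal LPS at 5 mg/kg, with a saline sham group. Lungs harvested 6 h later. H&E-stained sections scored for alveolar septal thickness, pulmonary congestion, inflammatory infiltration and tissue destruction.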
# Mus musculus [13] = test: Antiinflammatory activity in C57BL/6J mouse model of LPS-induced acute lung injury assessed as reduction in pulmonary congestion at 20 mg/kg, po administered 30 mins prior to LPS treatment and measured after 6 hrs by H and E staining based assay; assay type: functional, organism-based; conditions: time 6.5 hrs; procedure, shortened: as §5
# Mus musculus [14] = test: Antiinflammatory activity in C57BL/6J mouse model of LPS-induced acute lung injury assessed as reduction in inflammatory infiltration at 20 mg/kg, po administered 30 mins prior to LPS treatment and measured after 6 hrs by H and E staining based assay; assay type: functional, organism-based; conditions: time 6.5 hrs; procedure, shortened: as §5
# Mus musculus [15] = test: Antiinflammatory activity in C57BL/6J mouse model of LPS-induced acute lung injury assessed as reduction in tissue destruction at 20 mg/kg, po administered 30 mins prior to LPS treatment and measured after 6 hrs by H and E staining based assay; assay type: functional, organism-based; conditions: time 6.5 hrs; procedure, shortened: as §5
SMILES,Activity (J774.A1 [1]),Activity (J774.A1 [2]),also measured
COCCN1CCN(c2ccc(S(=O)(=O)Cc3cccc(F)c3)cc2[N+](=O)[O-])CC1,0.29%,inactive,
CN(C)CCS(=O)(=O)Cc1ccc(Br)cc1,79.61%,inactive,
Cc1ccc(CS(=O)(=O)c2ccc(N3CCN(CCO)CC3)c([N+](=O)[O-])c2)cc1,inactive,inactive,
CCN1CCN(c2ccc(S(=O)(=O)Cc3cccc(F)c3)cc2[N+](=O)[O-])CC1,58.89%,24.43%,
CN(C)c1ccc(S(=O)(=O)Cc2cccc(F)c2)cc1[N+](=O)[O-],inactive,inactive,
COc1cccc(CS(=O)(=O)c2ccc(N3CCN(CCO)CC3)c([N+](=O)[O-])c2)c1,15.23%,inactive,
CCN1CCN(c2ccc(S(=O)(=O)Cc3ccc(F)cc3)cc2[N+](=O)[O-])CC1,31.39%,inactive,
Cc1ccc(CS(=O)(=O)c2ccc(N3CCN(c4ccc([N+](=O)[O-])cc4)CC3)c([N+](=O)[O-])c2)cc1,inactive,inactive,
COc1cccc(CS(=O)(=O)c2ccc(N3CCNCC3)c([N+](=O)[O-])c2)c1,18.18%,inactive,
COCCN1CCN(c2ccc(S(=O)(=O)Cc3ccc(F)cc3)cc2[N+](=O)[O-])CC1,12.89%,inactive,
COc1cccc(CS(=O)(=O)c2ccc(N3CCN(c4ccc([N+](=O)[O-])cc4)CC3)c([N+](=O)[O-])c2)c1,66.21%,inactive,
COCCN1CCN(c2ccc(S(=O)(=O)Cc3cccc(OC)c3)cc2[N+](=O)[O-])CC1,inactive,inactive,
O=[N+]([O-])c1ccc(N2CCN(c3ccc(S(=O)(=O)Cc4ccc(F)cc4)cc3[N+](=O)[O-])CC2)cc1,62.47%,18.6%,
COCCN1CCN(c2ccc(S(=O)(=O)Cc3ccc(C)cc3)cc2[N+](=O)[O-])CC1,2.98%,inactive,
CC(=O)N1CCN(c2ccc(S(=O)(=O)Cc3cccc(F)c3)cc2[N+](=O)[O-])CC1,62.38%,36.28%,IC50 (J774.A1 [3]): 14.7 µM; Activity (J774.A1 [3]): Dose-Dependent Effect; IC50 (J774.A1 [4]): 28.9 µM; Activity (J774.A1 [4]): Active
O=[N+]([O-])c1ccc(N2CCN(c3ccc(S(=O)(=O)Cc4ccccc4)cc3[N+](=O)[O-])CC2)cc1,51.52%,inactive,
CC(=O)N1CCN(c2ccc(S(=O)(=O)Cc3ccc(F)cc3)cc2[N+](=O)[O-])CC1,33.81%,10.99%,
CC(=O)N1CCN(c2ccc(S(=O)(=O)Cc3ccccc3)cc2[N+](=O)[O-])CC1,40.41%,19.12%,
O=[N+]([O-])c1cccc(CN2CCN(c3ccc(S(=O)(=O)Cc4ccccc4)cc3[N+](=O)[O-])CC2)c1,57.27%,inactive,

SMILES,Activity (J774.A1 [1]),Activity (J774.A1 [2]),also measured
CN1CCN(c2ccc(S(=O)(=O)Cc3ccccc3)cc2[N+](=O)[O-])CC1,53.04%,16.86%,
O=[N+]([O-])c1cccc(CN2CCN(c3ccc(S(=O)(=O)Cc4cccc(F)c4)cc3[N+](=O)[O-])CC2)c1,59.44%,22.51%,
COc1cccc(CS(=O)(=O)c2ccc(N3CCN(C(C)=O)CC3)c([N+](=O)[O-])c2)c1,5.7%,inactive,
CC(=O)N1CCN(c2ccc(S(=O)(=O)Cc3ccc(C)cc3)cc2[N+](=O)[O-])CC1,16.83%,inactive,
O=[N+]([O-])c1cc(S(=O)(=O)Cc2ccccc2)ccc1N1CCN(CCO)CC1,56.59%,29.04%,
C[C@@H]1C[C@H]2[C@@H]3CCC4=CC(=O)C=C[C@]4(C)[C@@]3(F)[C@@H](O)C[C@]2(C)[C@@]1(O)C(=O)CO,,,Activity (Mus musculus [5]): Active; Activity (Mus musculus [6]): Active; Activity (Mus musculus [7]): Active
CCN1CCN(c2ccc(S(=O)(=O)Cc3cccc(OC)c3)cc2[N+](=O)[O-])CC1,63.29%,33.13%,IC50 (J774.A1 [3]): 5.66 µM; Activity (J774.A1 [3]): Dose-Dependent Effect; IC50 (J774.A1 [4]): 19.6 µM; Activity (J774.A1 [4]): Active; Activity (Mus musculus [5]): Active; Activity (Mus musculus [8]): Active; Activity (Mus musculus [9]): Active; Activity (Mus musculus [10]): Active; Activity (Mus musculus [11]): Active; Activity (Mus musculus [12]): Active; Activity (Mus musculus [13]): Active; Activity (Mus musculus [14]): Active; Activity (Mus musculus [15]): Active; Activity (Mus musculus [6]): Active; Activity (Mus musculus [7]): Active
COCCN1CCN(c2ccc(S(=O)(=O)Cc3ccccc3)cc2[N+](=O)[O-])CC1,inactive,inactive,
O=[N+]([O-])c1cccc(CN2CCN(c3ccc(S(=O)(=O)Cc4ccc(F)cc4)cc3[N+](=O)[O-])CC2)c1,59.52%,27.46%,
O=[N+]([O-])c1ccc(N2CCN(c3ccc(S(=O)(=O)Cc4cccc(F)c4)cc3[N+](=O)[O-])CC2)cc1,68.87%,12.18%,IC50 (J774.A1 [3]): 6.01 µM; Activity (J774.A1 [3]): Dose-Dependent Effect; IC50 (J774.A1 [4]): 23.4 µM; Activity (J774.A1 [4]): Active
O=[N+]([O-])c1cc(S(=O)(=O)Cc2ccc(F)cc2)ccc1N1CCN(CCO)CC1,54.2%,29.96%,
CCN1CCN(c2ccc(S(=O)(=O)Cc3ccc(C)cc3)cc2[N+](=O)[O-])CC1,52.95%,inactive,
O=[N+]([O-])c1ccc(CN2CCN(c3ccc(S(=O)(=O)Cc4ccc(F)cc4)cc3[N+](=O)[O-])CC2)cc1,71.54%,26.45%,Activity (J774.A1 [3]): inactive; Activity (J774.A1 [4]): inactive
COc1cccc(CS(=O)(=O)c2ccc(N3CCN(Cc4cccc([N+](=O)[O-])c4)CC3)c([N+](=O)[O-])c2)c1,41.95%,inactive,
CN(C)c1ccc(S(=O)(=O)Cc2ccc(F)cc2)cc1[N+](=O)[O-],inactive,inactive,
COc1cccc(CS(=O)(=O)c2ccc(N(C)C)c([N+](=O)[O-])c2)c1,8.62%,inactive,
O=[N+]([O-])c1cc(S(=O)(=O)Cc2cccc(F)c2)ccc1N1CCN(CCO)CC1,4.55%,inactive,
CN(C)c1ccc(S(=O)(=O)Cc2ccccc2)cc1[N+](=O)[O-],inactive,inactive,
CCN1CCN(c2ccc(S(=O)(=O)Cc3ccccc3)cc2[N+](=O)[O-])CC1,21.24%,inactive,
